Entries after “also recorded” stand apart in the source; their conditions may differ. Blank lines part the entries; values can stand above or below the compound they belong to.
Columns and labels:
[1] = target: CDPK1 G128A (Toxoplasma gondii, UniProt Q9BJF5, G128A); test: CDPK1 G128A mutant kinase assay, syntide-2 peptide ELISA; assay type: biochemical
[2] = target: human calmodulin dependent kinase II alpha (αCaMKII) (Homo sapiens, UniProt Q9UQM7); test: CaM Kinase II Assay CycLex kit; assay type: biochemical
In short: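 Human αCaMKII activity measured with a commercial CaM kinase II assay kit following the maker's recommendations. Test compound in serial dilutions; all samples run in triplicate. Data normalized and log-transformed, then fit by non-linear regression to a sigmoidal dose-response curve with variable slope to obtain IC50.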

[3] = target: CDPK1 G128S (Toxoplasma gondii, UniProt Q9BJF5, G128S); test: CDPK1 G128S mutant kinase assay, syntide-2 peptide ELISA; assay type: biochemical
[4] = target: CDPK1 G128T (Toxoplasma gondii, UniProt Q9BJF5, G128T); test: CDPK1 G128T mutant kinase assay, syntide-2 peptide ELISA; assay type: biochemical
[5] = In vitro microsome stability assay; assay type: in vitro ADME; settings: rat, liver microsomes
[6] = target: CDPK1 G128M (Toxoplasma gondii, UniProt Q9BJF5, G128M); test: CDPK1 G128M mutant kinase assay, syntide-2 peptide ELISA; assay type: biochemical
[7] = tested on: T. gondii type II Pru-LUC strain; test: Murine infection model of toxoplasmosis; assay type: in vivo, mouse; settings: 30 days post-infection, 5 mg/kg daily i.p. for 10 days
[8] = tested on: T. gondii highly virulent RH strain; settings: cited from earlier work
[9] = tested on: T. gondii 2F clone of the type I RH strain in HFF cells; test: Inhibition of parasite growth in vitro in HFF monolayers; assay type: cell-based, Toxoplasma gondii

SMILES: Cc1cccc(Cc2nn(C(C)(C)C)c3ncnc(N)c23)c1 [Compound 1, 3-methyl-benzyl pyrazolo [3,4-d] pyrimidine]
IC50 [1]: 13.7 ± 7.1 nM | shift in potency vs Gly gatekeeper ([1]; Gly to Ala): 3-5 fold | IC50 [2]: > 10000 nM | sensitivity of human CamKIIα ([2]; Phe gatekeeper): completely resistant | IC50 [3]: 22.9 ± 7.5 nM | shift in potency vs Gly gatekeeper ([3]; Gly to Ser): 3-5 fold | IC50 [4]: 222 ± 43.7 nM | additional decrease in inhibition ([4]; Gly to Thr, relative to Ala or Ser): 10 fold | microsome stability [5]: extremely unstable; also recorded: poor microsome stability | IC50 [6]: > 10000 nM | sensitivity of Met gatekeeper TgCDPK1 ([6]; Gly to Met): completely insensitive

SMILES: CC(C)(C)n1nc(Cc2cccc(Cl)c2)c2c(N)ncnc21 [Compound 3, 3-chloro-benzyl pyrazolo [3,4-d] pyrimidine]
brain tissue cyst burden in surviving mice [7]: considerable variation in the reduction of cyst numbers

microsomal CLint [5]: > 350 µL/min/mg
SMILES: CC(C)(C)n1nc(Cc2cccc(Br)c2)c2c(N)ncnc21 [Compound 4, 3-bromo-benzyl pyrazolo [3,4-d] pyrimidine]

SMILES: CC(C)(C)n1nc(Cc2cccc3ccccc23)c2c(N)ncnc21 [Compound 6, 1-napthylmethyl-PP]
parasite burdens ([8]; 10-fold higher doses, i.p. inoculation): modest reduction in parasite burdens | protection against lethal challenge ([8]; oral administration, RH strain): failed to protect

microsomal CLint [5]: 250 µL/min/mg
SMILES: CC(C)(C)n1nc(Cc2cc(Cl)ccc2F)c2c(N)ncnc21 [Compound 10]

SMILES: CC(C)n1nc(Cc2cccc(Cl)c2Cl)c2c(N)ncnc21 [Compound 11]
microsomal CLint [5]: 190 µL/min/mg | brain tissue cyst burden in surviving mice [7]: considerable variation in the reduction of cyst numbers

microsomal CLint [5]: > 350 µL/min/mg
SMILES: CC(C)(C)n1nc(Cc2cccc(Cl)c2F)c2c(N)ncnc21 [Compound 18]

microsomal CLint [5]: > 350 µL/min/mg
SMILES: CC(C)(C)n1nc(Cc2ccc(F)c(Cl)c2)c2c(N)ncnc21 [Compound 20]

microsomal CLint [5]: > 350 µL/min/mg
SMILES: CC(C)n1nc(Cc2cc(F)cc(Cl)c2)c2c(N)ncnc21 [Compound 21]

SMILES: CC(C)(C)n1nc(Cc2cc(F)cc(F)c2)c2c(N)ncnc21 [Compound 24]
brain tissue cyst burden in surviving mice ([7]; 5 mg/kg): much more potent and uniform protection; also recorded: most effective in reducing the chronic burden of CNS infection

SMILES: CC(C)n1nc(C(O)c2cccc(Cl)c2Cl)c2c(N)ncnc21 (centres unmarked) [Compound 25]
microsomal CLint [5]: 68 µL/min/mg | activity against T. gondii [9]: inactive

microsomal CLint [5]: 107 µL/min/mg
SMILES: CC(C)n1nc(C(F)c2cccc(Cl)c2Cl)c2c(N)ncnc21 (centres unmarked) [Compound 26]

SMILES: CCc1nc(N)nc(N)c1-c1ccc(Cl)cc1 [pyrimethamine, reference compound]
treatment time required to demonstrate potent inhibition of growth ([9]; 4 h vs 24 h treatment, growth to 72 h): at least 24 h
